Eight compounds from ChEMBL document CHEMBL1817547, “Design, synthesis, and biological evaluation of curcumin analogues as multifunctional agents for the treatment of Alzheimer's disease” (Bioorg Med Chem, 2011) can be followed below.

Calls of active or inactive are those of the source. No cut-off for these calls is given here.

In the first series the test system is SH-SY5Y. Put plainly: Cytotoxicity against human SH-SY5Y cells assessed as cell viability at 2.5 uM. The format is cell-based. In short, it runs like this:
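SH-SY5Y cells seeded at 3 × 10^4 per well, 24 h later exposed to 2.5 µM compound (final 0.05% DMSO) or vehicle for 24 h, then assessed for markers of cell death.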
For the compound `CN1CCN(c2ccc(/C=C/c3cccc(/C=C/c4ccc(N5CCN(C)CC5)cc4)c3)cc2)CC1`, the Activity entry is on record as “Non-toxic”.
Turning to `CN1CCN(c2ccc(/C=C/C(=O)/C=C/c3ccc(N4CCN(C)CC4)cc3)cc2)CC1`, the Activity entry is “Non-toxic”.
In the case of `CN1CCN(c2ccc(/C=C/C(=O)CC(=O)/C=C/c3ccc(N4CCN(C)CC4)cc3)cc2)CC1`, the Activity result is recorded as “Non-toxic”.
Consider `CN1CCN(c2ccc(/C=C/c3cccc(/C=C/c4ccc(N5CCN(C)CC5)cc4)n3)cc2)CC1`, for which the Activity entry is listed as “Non-toxic”.

Tested on in the next series: not listed separately
Put plainly: Inhibition of self-mediated amyloid beta (1 to 42) aggregation after 48 hrs by thioflavin T fluorescence assay. The method, boiled down:
(§1)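 Aβ1–42 (final 20 µM) incubated in 10 mM phosphate pH 7.4 at 37 °C for 48 h with or without compound (2, 5, 10, 20, 50 µM). Samples diluted into 50 mM glycine–NaOH pH 8.5 with 5 µM ThT, read at ex 450/em 485 nm. Inhibition % = (1 − IFi/IFc) × 100; mean ± SD from at least two independent measurements.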
By IC50 is commonly meant the concentration needed to halve the response being measured. On to `CN1CCN(c2ccc(/C=C/c3cccc(/C=C/c4ccc(N5CCN(C)CC5)cc4)c3)cc2)CC1`, for which the IC50 is greater than 50 µM.
Regarding `CN1CCN(c2ccc(/C=C/C(=O)/C=C/c3ccc(N4CCN(C)CC4)cc3)cc2)CC1`, the IC50 was 21.5 µM.
On to `CN1CCN(c2ccc(/C=C/C(=O)CC(=O)/C=C/c3ccc(N4CCN(C)CC4)cc3)cc2)CC1`, for which the IC50 was 9.2 µM. This IC50 is about 2.3-fold lower than that of the compound before.
`CN1CCN(c2ccc(/C=C/c3cccc(/C=C/c4ccc(N5CCN(C)CC5)cc4)n3)cc2)CC1` yielded an IC50 greater than 50 µM.
Same read-out and setting: the result for `COc1cc(/C=C/C(=O)CC(=O)/C=C/c2ccc(O)c(OC)c2)ccc1O` [CURCUMIN] reads 12.1 µM.

Tested on in another series: not listed separately
Kind of series: Inhibition of self-mediated amyloid beta (1 to 42) aggregation at 50 uM after 48 hrs by thioflavin T fluorescence assay relative to control. In short, it runs like this:
as §1
What is called inhibition is the percentage by which the read-out fell short of the control. `CN1CCN(c2ccc(/C=C/c3cccc(/C=C/c4ccc(N5CCN(C)CC5)cc4)c3)cc2)CC1` registered an inhibition of 42.1%.
Compound `CN1CCN(c2ccc(/C=C/C(=O)/C=C/c3ccc(N4CCN(C)CC4)cc3)cc2)CC1` had an inhibition of 68.6%.
As for `CN1CCN(c2ccc(/C=C/C(=O)CC(=O)/C=C/c3ccc(N4CCN(C)CC4)cc3)cc2)CC1`, the inhibition stood at 77.8%.
In turn, `CN1CCN(c2ccc(/C=C/c3cccc(/C=C/c4ccc(N5CCN(C)CC5)cc4)n3)cc2)CC1` displayed an inhibition of 24%.
Take `COc1cc(/C=C/C(=O)CC(=O)/C=C/c2ccc(O)c(OC)c2)ccc1O` [CURCUMIN]: the inhibition was 71.3%.

Tested on in a further series: not listed separately
Kind of series: Antioxidant activity assessed as trolox equivalent of APPH-induced radical scavenging activity at 0.625 to 2.5 uM by ORAC fluorescence assay. It counts as functional. The method, boiled down: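 AAPH (40 mM) peroxyl-radical decay of fluorescein (140 nM working solution) in 75 mM potassium phosphate pH 7.4; compounds from DMSO stocks tested at final 2.5, 1.25 and 0.625 µM. Each mixture in four replicates, at least four independent runs. Curves normalized to blank, net AUC computed, values expressed as Trolox equivalents from a Trolox standard curve.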
On to `CN1CCN(c2ccc(/C=C/c3cccc(/C=C/c4ccc(N5CCN(C)CC5)cc4)c3)cc2)CC1`, for which the Ratio was 1.2.
Regarding `CN1CCN(c2ccc(/C=C/C(=O)/C=C/c3ccc(N4CCN(C)CC4)cc3)cc2)CC1`, the Ratio stood at 3.2.
Consider `CN1CCN(c2ccc(/C=C/C(=O)CC(=O)/C=C/c3ccc(N4CCN(C)CC4)cc3)cc2)CC1`, for which the Ratio is 1.9.
The same measure, in the same setting: with `CN1CCN(c2ccc(/C=C/c3cccc(/C=C/c4ccc(N5CCN(C)CC5)cc4)n3)cc2)CC1` the figure was 1.1.
For `COc1cc(/C=C/C(=O)CC(=O)/C=C/c2ccc(O)c(OC)c2)ccc1O` [CURCUMIN], the Ratio came to 2.5.

The next series relates to SH-SY5Y. Put plainly: Antioxidant activity in human SH-SY5Y cells assessed as decrease of tert-butyl hydroperoxide-induced ROS production at 2.5 uM after 24 hrs using DCFH-DA by fluorescence assay. It counts as functional, cell-based. The method, boiled down:
(§2)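 SH-SY5Y grown in DMEM with 10% supplement at 37 °C, 5% CO2, seeded 3 × 10^4 cells/well. After 24 h, compounds were added (2.5 µM; reference antioxidants at 20 µM). Cells were loaded with 5 µM DCFH-DA in PBS for 30 min at 37 °C, washed, then exposed to 0.1 mM t-BuOOH for 30 min. Fluorescence read at ex 485/em 535 nm, expressed as % of untreated control.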
For the compound `CN1CCN(c2ccc(/C=C/C(=O)/C=C/c3ccc(N4CCN(C)CC4)cc3)cc2)CC1`, the result was Active.

In a further series the test system is SH-SY5Y. Kind of series: Antioxidant activity in human SH-SY5Y cells assessed as decrease of tert-butyl hydroperoxide-induced ROS production at 20 uM after 24 hrs using DCFH-DA by fluorescence assay. The format is functional, cell-based. In short, it runs like this: as §2
As to `Cc1c(C)c2c(c(C)c1O)CCC(C)(C(=O)O)O2` (stereo not given), the result was Active.
In the case of `CC(=O)N[C@@H](CS)C(=O)O`, the outcome was inactive.
Still for that read-out and setting: with `COc1cc(/C=C/C(=O)CC(=O)/C=C/c2ccc(O)c(OC)c2)ccc1O` [CURCUMIN] the entry was “Active”.

Tested on in another series: not listed separately
Kind of series: Inhibition of copper-induced amyloid beta (1 to 42) aggregation in HEPES buffer at pH 6.6 after 45 mins by thioflavin T fluorescence assay. In short, it runs like this:
(§3)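 Aβ1–42 (20 µM) co-incubated with 40 µM Cu2+ or Fe2+ (HEPES pH 6.6) or Zn2+ (HEPES pH 7.4), with 150 µM NaCl, with or without 40 µM compound or clioquinol, at 37 °C for 45 min. Samples diluted into 50 mM glycine–NaOH pH 8.5 with 5 µM ThT; fluorescence read at ex 450/em 485 nm.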
In the case of `Oc1c(I)cc(Cl)c2cccnc12`, the inhibition result was “Active”.

Tested on in another series: not listed separately
Put plainly: Inhibition of iron-induced amyloid beta (1 to 42) aggregation in HEPES buffer at pH 6.6 after 45 mins by thioflavin T fluorescence assay. In short, it runs like this: as §3
For `Oc1c(I)cc(Cl)c2cccnc12`, the inhibition entry was “Active”.
